From PubChem BioAssay AID1885 (Broad Institute, 2009)
Values joined by “and” are separate entries in the source; they are usually repeats but may differ in a detail not shown here. Identical values can stand only once. The campaign covered roughly 300,000 compounds. About 4,400 (1.5%) were called active.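 The calls were made as follows: active = mean inhibition across valid replicates above about 55% (limit read from the data); inconclusive = mean below that limit but half or more replicates reach it; inactive = mean below it, under half of replicates reach it.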 The list comes from a sample in which actives are over-represented; it also holds similar structures and randomly drawn compounds. Where a structure was tested more than once in an assay, its records may differ in their call.

Assay: Trypanosoma cruzi replication blockers in host cells – luminescence, NIH3T3 host cells, primary screen (AID 1885);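 also: signal also drops with host cell toxicity which is not excluded here; 0% = plate median of DMSO wells and 100% = zero luminescence signal; higher percent means less beta-gal luminescence so fewer parasites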
Settings: T. cruzi beta-gal in NIH3T3, luminescence, 90 h; stronger effect = higher value; concentration not given here
Procedure, shortened: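 System – NIH/3T3 host cells with β-galactosidase reporter T. cruzi · Doses – single 50 nL compound addition per well in DMSO · Reagent – 5000 T. cruzi trypomastigotes/well · Medium – Low-serum DMEM with 2% FBS · Timing – ≥90 h infection period, 3 h prior cell attachment · Evaluation – parasite load inhibition, % · Technique – GalScreen luminescence, 60 min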
For `Cc1cccc(N(CC(=O)N=Nc2c(O)[nH]c3ccccc23)S(C)(=O)=O)c1C`, the inhibition was 16.1% (inactive). For `COc1ccc(N2CCN(C(=O)COC(=O)c3cccc(S(=O)(=O)Nc4ccccc4OC)c3)CC2)cc1`, the inhibition was 8.41% (inactive). For `Cc1ccc2nc(N3CCN(C(=O)c4ccco4)CC3)sc2c1`, the inhibition was -3.92% (inactive). In the case of `CCCCCCc1ccc(O)cc1O`, the inhibition is reported as 63.7% (active). With `O=C(COC(=O)c1ccc([N+](=O)[O-])cc1Cl)NC(=O)c1ccccc1` the inhibition was -9.49% (inactive). For `O=C(Cn1cnc2cc([N+](=O)[O-])ccc2c1=O)NC(=O)NCc1ccccc1`, the inhibition was 62.3% (active). With `O=C(Nc1cccc(-c2nc3ncccc3o2)c1)c1ccco1` the inhibition was 69.4% (active). In the case of `Cc1ccccc1OCC(O)CN1CCN(c2ccccn2)CC1` (stereo unspecified), the inhibition is reported as 0.87% (inactive). With `COc1ccc(-c2nc3c(s2)CCc2onc(-c4ccc(Br)cc4)c2-3)cc1` the inhibition was -2.05% (inactive). With `Cc1ccc(-c2c[n+](CC(=O)Nc3ccccc3)c3n2CCC3)cc1` the inhibition was -0.923% (inactive). In the case of `Cc1ccc(S(=O)(=O)N2CCN(C(=O)c3ccccc3-c3nc4ccccc4s3)CC2)c(C)c1`, the inhibition is reported as -3.66% (inactive). With `CC(C)CCN1CCN(Cc2cn[nH]c2C2CCCCC2)CC1CCO` (stereo unspecified) the inhibition was 24.3% (inactive). With `Cc1nn(CCOc2ccc(Br)cc2)c(C)c1[N+](=O)[O-]` the inhibition was 10.6% (inactive). For `O=C(Nc1ccc(N2CCCCC2)cc1)c1cc(S(=O)(=O)N2CCOCC2)ccc1F`, the inhibition was 22.8% (inactive). With `O=C1C=C(c2ccc(Cl)cc2)C(=O)N1Nc1ccccc1` the inhibition was 44.2% (inactive). In the case of `S=C(Nc1cccc(Br)c1)N1CCn2cccc2C1c1cccnc1` (stereo unspecified), the inhibition is reported as 72.8% (active). For `COC(C[C@@H]1O[C@@H]1C(=O)[C@@H](C)OCc1ccccc1)OC`, the inhibition was 3.07% (inactive). In the case of `O=C(/C=C/c1ccc(OCc2c(F)cccc2Cl)cc1)N1CCOCC1`, the inhibition is reported as 16.6% (inactive). In the case of `COc1ccc(-c2cc(C(F)(F)F)nc(NCc3cccnc3)n2)cc1`, the inhibition is reported as 49.2% (inactive). For `O=[N+]([O-])c1ccc2oc(-c3cccc(O)c3)nc2c1`, the inhibition was -23.1% (inactive). In the case of `COc1cc(C(=O)NNC(=O)c2ccc(S(=O)(=O)N3CCCCC3)cc2)cc(OC)c1OC`, the inhibition is reported as -12.8% (inactive). In the case of `O=c1[nH]c(CCl)nc2cc(-c3ccc(Cl)cc3)sc12`, the inhibition is reported as 55.8% (active). For `CC(NS(=O)(=O)c1ccc(Br)cc1)C(=O)NCC1CCCO1` (stereo unspecified), the inhibition was 0.0781% (inactive). For `COc1ccccc1NC(=O)CN(c1ccccc1OC)S(=O)(=O)c1ccccc1`, the inhibition was 2.04% (inactive). In the case of `O=C(N/N=C/c1sc(N2CCCCC2)nc1-c1cccs1)c1cccnc1`, the inhibition is reported as 65% (active). In the case of `Cc1nc(N2CCN(c3ccccn3)CC2)c2c(C)c(C(=O)Nc3ccc(F)c(Cl)c3)sc2n1`, the inhibition is reported as 3.99% (inactive). With `Cc1cccc(C(=O)c2cccc(C)c2)c1` the inhibition was -0.776% (inactive). In the case of `COc1cc(/C=N/NC(=O)CNC(=O)c2ccncc2)ccc1OC(C)=O`, the inhibition is reported as -4.41% (inactive). With `COc1cc(Br)c(-c2sc(Nc3ccccc3)n[n+]2-c2ccccc2)cc1OC` the inhibition was 0.144% (inactive). For `COC(=O)C1=CN(Cc2ccc(OC)c(OC)c2)C=C(C(=O)OC)C1c1cccs1`, the inhibition was 65% (active). With `COc1ccc(C(=O)CN2C(=O)NC3(CCc4ccccc43)C2=O)c(OC)c1` (stereo unspecified) the inhibition was 1.63% (inactive). In the case of `CC(C)CN(C(=O)COC(=O)c1ccc2ccccc2c1)c1c(N)n(Cc2ccccc2)c(=O)[nH]c1=O`, the inhibition is reported as 2.62% (inactive). For `O=C(COc1ccc2ccc(=O)oc2c1)NCC(O)c1ccccc1` (stereo unspecified), the inhibition was -12.4% (inactive). With `COCCCNC(NC(=O)c1ccc(OC)cc1)C(Cl)(Cl)Cl` (stereo unspecified) the inhibition was -20.9% (inactive). For `CCc1ccccc1NC(=O)c1ccc2snnc2c1`, the inhibition was -10.4% (inactive). For `COc1ccc(NC(=S)NCCN2CCC(C)CC2)cc1`, the inhibition was -11.2% (inactive). With `CC(=O)CC(CC(=O)NC1CCCCC1)c1ccccc1` (stereo unspecified) the inhibition was -21.8% (inactive). With `CC1(C)O[C@H]2CC(=O)OCC23[C@H]2CC[C@@]4(C)[C@H](c5ccoc5)OC(=O)[C@H]5O[C@]54[C@]2(C)C(=O)C[C@@H]13` (stereo partly specified) the inhibition was -3.05% (inactive). With `Cc1ccc(C2CC(c3cccc(Br)c3)n3nc(N)nc3N2)cc1` (stereo unspecified) the inhibition was 14.7% (inactive). In the case of `COc1ccc(CNC(=O)CCCn2nc(C)c([N+](=O)[O-])c2C)cc1`, the inhibition is reported as -2.92% (inactive). With `NS(=O)(=O)c1cccc(NC(=O)CN2CCCc3ccccc32)c1` the inhibition was -16.2% (inactive). For `Cc1cccc(-n2ncc(C#N)c2-n2cccc2)c1`, the inhibition was -8.8% (inactive). In the case of `O=C(NCCN1CCOCC1)c1ccc(/C=C2\Sc3ccccc3N(Cc3ccc(F)cc3)C2=O)cc1`, the inhibition is reported as 10.9% (inactive). In the case of `CN(CC(=O)Nc1ccc(S(=O)(=O)N2CCCC2)cc1)Cc1ccc(Cl)c(Cl)c1`, the inhibition is reported as 55.8% (active). With `O=C(O)CCn1c(O)c(C=C2N=c3ccccc3=N2)sc1=S` the inhibition was -24.7% (inactive). With `CCOC(=O)CC1C(=O)NCCN1c1nc2c(C)cccn2c(=O)c1/C=C1\SC(=S)N(C(C)CC)C1=O` (stereo unspecified) the inhibition was 25.7% (inactive). In the case of `COc1cccc2sc(N(CCCN(C)C)C(=O)CCS(=O)(=O)c3ccccc3)nc12`, the inhibition is reported as -2.98% (inactive). For `O=C(NNC(=O)c1cc(-c2ccccc2Cl)nc2ccccc12)c1csc(N2CCOCC2)n1`, the inhibition was -2.25% (inactive). In the case of `CCCc1nc2c(c(=O)c3ccccc3n2C)c(=O)n1C1CCCCCC1`, the inhibition is reported as 22.4% (inactive). In the case of `COCCCn1c(SCC(=O)Nc2oc(C)c3c(C)n[nH]c(=O)c23)nc2sc3c(c2c1=O)CCC3`, the inhibition is reported as 2.14% (inactive). With `CC(=O)Nc1ccc(NC(=O)COc2ncnc3ccccc23)cc1` the inhibition was -17.1% (inactive). In the case of `O=C(COc1ccccc1)Nc1ccc(F)cc1`, the inhibition is reported as -10.9% (inactive). For `Cc1ccc(OCCCCN2CCCCC2)c(Br)c1`, the inhibition was 54.8% (active). For `O=C(CN1CCN(S(=O)(=O)c2ccc(Br)cc2)CC1)Nc1ccccc1C(=O)c1ccccc1`, the inhibition was 56% (active). In the case of `COC(=O)COc1ccc2c(c1C)O/C(=C\c1ccco1)C2=O`, the inhibition is reported as 0.57% (inactive). With `CCC(C)(C)n1nnnc1C(c1ccccc1OC)N1CCSCC1` (stereo unspecified) the inhibition was -14.5% (inactive). In the case of `COc1ccccc1NC(=O)C(C)OC(=O)c1ccc(-n2cnnn2)cc1` (stereo unspecified), the inhibition is reported as -5.21% (inactive). For `Cc1cc2c(C)nc(N/N=C/c3ccccc3)nc2o1`, the inhibition was 22.4% (inactive). In the case of `Cn1c(=O)c(=O)n(C)c2cc(S(=O)(=O)NCCN3CCN(c4ccccc4F)CC3)ccc21`, the inhibition is reported as 56% (active). For `CCOC(=O)c1cnc(-n2nc(C)cc2C)nc1NNc1cc(C)nc(-c2ccccc2)n1`, the inhibition was 54.9% (active). For `O=[N+]([O-])c1ccccc1OCCCCN1CCCCC1`, the inhibition was 1.28% (inactive). With `COc1cccc(C(=O)Nc2cc3c(cc2Br)OCCCO3)c1` the inhibition was 11.1% (inactive). With `COC(=O)c1cnc(Nc2cc(C)ccc2OC)c2ccccc12` the inhibition was -8.82% (inactive). For `COc1ccccc1CN1CCN(Cc2cc(OC)c(OC)cc2OC)CC1`, the inhibition was 25.3% (inactive). With `OCCNc1nc(Nc2ccc(Cl)c(Cl)c2)nc2ccccc12` the inhibition was 64.3% (active). In the case of `O=C(Cn1cnc([N+](=O)[O-])n1)NCCc1ccccc1`, the inhibition is reported as 76.4% (active). For `COc1ccc(Cl)cc1NS(=O)(=O)c1cccc(C(=O)NC2CCC(O)CC2)c1` (stereo unspecified), the inhibition was 3.45% (inactive). For `Cn1c(=O)c(=O)n(C)c2cc(S(=O)(=O)NCCc3ccccc3)ccc21`, the inhibition was -8.33% (inactive). With `O=C(NCCCN1CCOCC1)c1ccc(N2CCCC2)c([N+](=O)[O-])c1` the inhibition was 8.18% (inactive). With `Cc1ccc(C)c(N2CCN(C(=O)CCCCCn3c(=S)[nH]c4ccc(N5CCOCC5)cc4c3=O)CC2)c1` the inhibition was 56.8% (active). With `CCc1ccccc1NC(=O)CN(C)S(=O)(=O)c1ccc2c(c1)c(=O)n(C)c(=O)n2C` the inhibition was -4.15% (inactive). With `COc1cc(N)c(Cl)cc1C(=O)OCC(=O)c1ccc2c(c1)NC(=O)CO2` the inhibition was -2.39% (inactive). In the case of `CC1CN(S(=O)(=O)c2ccc(C(=O)NN3CCN(C)CC3)cc2)CC(C)O1` (stereo unspecified), the inhibition is reported as 6.61% (inactive). In the case of `CC(=O)c1ccc(S(=O)(=O)N2CCN(C(=O)/C=C/c3ccc4ccccc4n3)CC2)cc1`, the inhibition is reported as 20.6% (inactive). In the case of `CCCOc1ccc(C(=O)CCC(=O)OC(C)C(=O)Nc2ccc(NC(C)=O)cc2)cc1` (stereo unspecified), the inhibition is reported as -13.4% (inactive). For `COc1ccc(C[C@H]2CN3C(=NC[C@H]3C)N2CCNC(=O)CCC2CCCCC2)cc1`, the inhibition was -4.54% (inactive). In the case of `Cc1cc(C)c(S(=O)(=O)N2CCCC2CNC(=O)c2ccc3c(c2)OCO3)c(C)c1` (stereo unspecified), the inhibition is reported as -2.11% (inactive). With `COc1ccc(CCN(C)C(=O)C2CCCN(Cc3ccc(OC)c(OC)c3)C2)cc1OC` (stereo unspecified) the inhibition was 66.2% (active) and 34.7% (inactive). With `CCCCCCCN=C(C)c1ccccc1O` the inhibition was 2.33% (inactive). In the case of `Cc1nc(Nc2ccccc2F)c2nnn(Cc3ccccc3Cl)c2n1`, the inhibition is reported as -8.04% (inactive). For `COC(=O)c1cc(-c2cccs2)nc2ccccc12`, the inhibition was 5.51% (inactive). For `CCCCN(C(=O)c1ccc(C)o1)c1c(N)n(CCCC)c(=O)[nH]c1=O`, the inhibition was -0.399% (inactive). For `COc1cccc2sc(N(CCCN(C)C)C(=O)C(c3ccccc3)c3ccccc3)nc12`, the inhibition was 31.5% (inactive). In the case of `CN(CC(=O)Nc1ccccc1Cl)C(=O)c1ccccc1SCC(=O)N1CCCC1`, the inhibition is reported as 2.13% (inactive). In the case of `COc1cc(NC(=O)CSc2ccc(-c3cccnc3)nn2)cc(OC)c1`, the inhibition is reported as 1.76% (inactive). For `CCN1C(=O)[C@H]2[C@@H](c3ccc(-c4ccc(OC)cc4)cc3)N[C@@](Cc3ccccc3)(C(=O)OC)[C@H]2C1=O`, the inhibition was -3.65% (inactive).
